These results are taken from ChEMBL document CHEMBL2069230, “Synthesis, biological evaluation, and docking studies of 3-(substituted)-aryl-5-(9-methyl-3-carbazole)-1H-2-pyrazolines as potent anti-inflammatory and antioxidant agents” (Bioorg Med Chem Lett, 2012).

Data set [1] concerns the target Prostaglandin G/H synthase 1 (Homo sapiens) (UniProt P23219). Kind of data set: Inhibition of COX1 peroxidase activity assessed as formation of TMPD at 100 uM by colorimetric analysis. Summed up: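 COX-1 peroxidase activity: assay buffer, heme and enzyme with sample (0.1 mM); oxidized TMPD appearance monitored colorimetrically at 590 nm.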
Data set [2] concerns Radical scavenging activity. The data set can be described thus: Antioxidant activity assessed as DPPH radical scavenging activity at 100 uM after 20 mins by spectrophotometry. The format is functional. Summed up:
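Test solution (0.1 mM) mixed with an equal quantity of 0.1 mM DPPH in ethanol; 20 min at room temperature, then DPPH reduction read as absorbance at 517 nm. Ascorbic acid (0.1 mM) as reference.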

Data set [3] in a line: Antioxidant activity assessed as H2O2-induced hydroxyl radical scavenging activity at 100 uM after 5 mins by spectrophotometry. The format is functional. Summed up: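 Mixture of FeCl2 (1 mM), 1,10-phenanthroline (1 mM), phosphate buffer (0.2 M, pH 7.8), H2O2 (0.17 M) and sample (0.1 mM); reaction started with H2O2, 5 min at room temperature, absorbance at 560 nm. Ascorbic acid (0.1 mM) reference.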

The next data set is filed under the species Homo sapiens. Kind of data set: Selectivity ratio of inhibition of COX2 to inhibition of COX1.
A short description of data set [4]: Antioxidant activity assessed as superoxide radical scavenging activity at 100 uM after 5 mins by NBT reduction assay. The format is functional. Summed up:
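Superoxide generated in Tris-HCl (100 mM, pH 7.4) with NBT (300 µM), NADH (936 µM) and sample (0.1 mM); NBT reduction read after 5 min at room temperature as absorbance at 560 nm. Ascorbic acid (0.1 mM) reference.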

Data set [5] deals with Mus musculus. The data set can be described thus: Toxicity in carrageenan-challenged AKR mouse up to 0.5 mmol/kg dosed intradermally. The format is organism-based. As to conditions: in vivo, other.
The test system of data set [6] is Mus musculus. Kind of data set: Antiinflammatory activity in AKR mouse assessed as inhibition of carrageenan-induced paw edema at 0.01 mmol/kg dosed intradermally after 3.5 hrs relative to vehicle-treated control. It counts as functional. A digest of the protocol: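 Edema induced in right hind paw of AKR mice (both sexes, pregnant females excluded, fasted during experiment) by intradermal 0.05 mL of 2% carrageenin in water; 6–10 animals per group. Paw weight increase, injected vs uninjected paw, compared with water-treated controls as percent edema inhibition; experiments in duplicate, mean of two.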

Prostaglandin G/H synthase 1 (Homo sapiens), sequence (P23219 whole entry): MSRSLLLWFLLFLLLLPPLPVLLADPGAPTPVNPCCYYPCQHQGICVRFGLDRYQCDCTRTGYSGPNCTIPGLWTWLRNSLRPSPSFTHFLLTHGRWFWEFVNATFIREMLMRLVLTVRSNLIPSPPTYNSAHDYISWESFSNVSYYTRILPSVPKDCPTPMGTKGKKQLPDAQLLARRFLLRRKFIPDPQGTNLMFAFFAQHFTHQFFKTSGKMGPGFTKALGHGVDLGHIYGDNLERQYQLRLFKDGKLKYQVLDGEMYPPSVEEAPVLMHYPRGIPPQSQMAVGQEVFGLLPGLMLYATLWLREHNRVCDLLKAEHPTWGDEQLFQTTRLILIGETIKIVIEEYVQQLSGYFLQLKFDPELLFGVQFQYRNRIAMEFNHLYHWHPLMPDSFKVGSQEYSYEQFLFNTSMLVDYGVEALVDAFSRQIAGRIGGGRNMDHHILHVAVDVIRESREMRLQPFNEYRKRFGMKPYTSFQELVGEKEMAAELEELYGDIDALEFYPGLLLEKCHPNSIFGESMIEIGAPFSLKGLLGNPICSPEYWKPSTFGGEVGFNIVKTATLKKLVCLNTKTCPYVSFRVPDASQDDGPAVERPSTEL

A word on the inhibition: it is how much of the control response was suppressed. For `Cn1c2ccccc2c2cc(C3CC(c4ccc(F)c(F)c4)=NN3)ccc21` (stereo unspecified), the inhibition in data set [1] turned out to be 90.8%. The Activity in data set [2] came to 79.8%; in data set [3], 63.2%; in data set [4], 69.4%. The Selectivity ratio in the data set filed under Homo sapiens came out at 0.22.

A word on the inhibition in vivo: it is the share of the control response that was lost under treatment. For `Cn1c2ccccc2c2cc(C3CC(c4cccs4)=NN3)ccc21` (stereo unspecified), the inhibition in data set [1] was found to be 18.5%. For the same compound, the Activity result with Mus musculus [5] was “Non-toxic”; in data set [2] it was 85.3%; in data set [3], 63.1%; in data set [4], 81.1%. Also, in the data set with Mus musculus [6], the inhibition in vivo at 10 µmol/kg is 42.2%. For the same compound, the Selectivity ratio in the data set filed under Homo sapiens stood at 2.61.

With `Cn1c2ccccc2c2cc(C3CC(c4ccc(Cl)cc4Cl)=NN3)ccc21` (stereo unspecified), the inhibition in data set [1] turned out to be 24.1%. For the same compound, the Activity in data set [2] was determined as 92.1%; in data set [3], 69.3%; in data set [4], 81.7%. For the same compound, in the data set listed under Homo sapiens, the Selectivity ratio was determined as 1.68.

As to `COc1cc(OC)c(C2=NNC(c3ccc4c(c3)c3ccccc3n4C)C2)c(OC)c1` (stereo unspecified), the inhibition in data set [1] stood at 23.5%. Also, the Activity entry with Mus musculus [5] was “Non-toxic”; in data set [2], 86%; in data set [3] it was 74.3%; in data set [4], 70.4%. Further, the inhibition in vivo at 10 µmol/kg in the data set with Mus musculus [6] was 54.3%. Further, the Selectivity ratio in the data set filed under Homo sapiens is 3.69.

`Cn1c2ccccc2c2cc(C3CC(c4ccc(F)cc4)=NN3)ccc21` (stereo unspecified): the inhibition in data set [1] is 46.2%. In addition, the Activity came to 79.3% in data set [2], 54.6% in data set [3] and 45.6% in data set [4]. Besides, the Selectivity ratio in the data set filed under Homo sapiens was 0.49.

Consider `Cn1c2ccccc2c2cc(C3CC(c4ccc(Cl)c(Cl)c4)=NN3)ccc21` (stereo unspecified), for which, in data set [1], the inhibition turned out to be 12.2%. Moreover, the results for the Activity in data set [2], in data set [3] and in data set [4] were 87.4%, 65.1% and 61.4%, respectively. In addition, the Selectivity ratio in the data set filed under Homo sapiens worked out at 1.34.

In the case of `Cn1c2ccccc2c2cc(C3CC(c4ccc([N+](=O)[O-])cc4)=NN3)ccc21` (stereo unspecified), the inhibition in data set [1] was determined as 14.2%. In addition, the Activity in data set [2] is 81.1%; in data set [3], 64.8%; in data set [4] it was 65.1%. Moreover, the Selectivity ratio in the data set listed under Homo sapiens came out at 1.3.

As to `COc1ccc(C2=NNC(c3ccc4c(c3)c3ccccc3n4C)C2)cc1` (stereo unspecified), the inhibition in data set [1] worked out at 20.6%. The Activity result in the data set on Mus musculus [5] is “Non-toxic”; in data set [2] it was 80.8%; in data set [3], 58.2%; in data set [4], 56.2%. Besides, the inhibition in vivo at 10 µmol/kg in the data set on Mus musculus [6] stood at 51.4%. For the same compound, in the data set filed under Homo sapiens, the Selectivity ratio was 4.06.

As for `Cn1c2ccccc2c2cc(C3CC(c4ccc(Br)cc4)=NN3)ccc21` (stereo unspecified), the inhibition in data set [1] came to 87.4%. The Activity in data set [2] stood at 80.6%; in data set [3] it was 57.5%; in data set [4], 56.2%. The Selectivity ratio in the data set listed under Homo sapiens turned out to be 1.02.

On to `Cn1c2ccccc2c2cc(C3CC(c4ccccc4)=NN3)ccc21` (stereo unspecified), for which the inhibition in data set [1] is 10.2%. Moreover, the Activity in data set [2] came to 79.9%; in data set [3] it was 63.5%; in data set [4], 63.2%. In addition, the Selectivity ratio in the data set filed under Homo sapiens was determined as 2.16.

`Cn1c2ccccc2c2cc(C3CC(c4cc(Cl)ccc4Cl)=NN3)ccc21` (stereo unspecified): the inhibition in data set [1] was 8.85%. For the same compound, the Activity in data set [2] turned out to be 91.7%; in data set [3] it was 78.6%; in data set [4], 86.3%. Moreover, the Selectivity ratio in the data set filed under Homo sapiens is 1.14.

With `O=C1O[C@H]([C@@H](O)CO)C(O)=C1O`, the Activity was found to be 91.5% in data set [2], 88.3% in data set [3] and 52% in data set [4].

As to `Cn1c2ccccc2c2cc(C3CC(c4ccc(Cl)cc4)=NN3)ccc21` (stereo unspecified), in data set [1], the inhibition came to 10.2%. Besides, the Activity in data set [2] came out at 79.3%; in data set [3], 55%; in data set [4], 62.4%. In the data set filed under Homo sapiens, the Selectivity ratio was 1.24.

Consider `COc1ccc(C2=NNC(c3ccc4c(c3)c3ccccc3n4C)C2)cc1OC` (stereo unspecified), for which the inhibition in data set [1] turned out to be 24.1%. For the same compound, the Activity entry in the data set on Mus musculus [5] was “Non-toxic”; in data set [2], 84%; in data set [3], 69.3%; in data set [4], 69.4%. For the same compound, in the data set with Mus musculus [6], the inhibition in vivo at 10 µmol/kg was 60.3%. The Selectivity ratio in the data set filed under Homo sapiens is 3.66.

In the case of `Cn1c2ccccc2c2cc(C3CC(c4ccccn4)=NN3)ccc21` (stereo unspecified), the inhibition in data set [1] was 20.1%. The Activity in data set [2] was 72%; in data set [3], 54.8%; in data set [4], 62.2%. In the data set filed under Homo sapiens, the Selectivity ratio was 2.06.

For `Cn1c2ccccc2c2cc(C3CC(c4ccc(F)cc4F)=NN3)ccc21` (stereo unspecified), the inhibition in data set [1] worked out at 10.4%. In addition, the Activity in data set [2] came to 83.8%; in data set [3], 60.2%; in data set [4], 63.2%. For the same compound, the Selectivity ratio in the data set filed under Homo sapiens came out at 2.58.
